Source: ChEMBL document CHEMBL1138863, “Synthesis, in vitro antiviral evaluation, and stability studies of novel alpha-borano-nucleotide analogues of 9-[2-(phosphonomethoxy)ethyl]adenine and (R)-9-[2-(phosphonomethoxy)propyl]adenine” (J Med Chem, 2006)

How the values were obtained:
[1] = Stability in culture medium (RPMI+FBS); format: physicochemical; conditions: bovine
Outline: (§1)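 Compound diluted to 0.1 mM final in RPMI 1640 or culture medium (RPMI 1640 + 10% heat-inactivated FCS), incubated 37 °C; aliquots frozen at -80 °C and analysed by on-line cleaning HPLC (C18, TEAB/acetonitrile gradient, 260 nm); half-lives calculated.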

[2] = system: Human alphaherpesvirus 2; test: Antiviral activity against HSV2 in HEL cells; format: functional, organism-based; conditions: Human alphaherpesvirus 2, HEL
[3] = system: Human immunodeficiency virus 1; test: Antiviral activity against HIV1 in MAGI-CCR5 cells; format: functional, organism-based; conditions: Human immunodeficiency virus 1, MAGI-CCR5
[4] = system: Human alphaherpesvirus 1; test: (§2) Antiviral activity against HSV1 KOS in HEL cells; format: functional, organism-based; conditions: Human alphaherpesvirus 1, KOS
[5] = system: Human respirovirus 3; test: Antiviral activity against para influenza 3 virus in Vero cells; format: functional, organism-based; conditions: Human respirovirus 3, Vero
[6] = system: Vaccinia virus; test: Antiviral activity against vaccinia virus in HEL cells; format: functional, organism-based; conditions: Orthopoxvirus vaccinia
[7] = Stability in pH 7.4 buffer at 37 degC after 72 hrs; format: physicochemical; conditions: pH 7.4, 72 h
Outline: (§3)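 Compound at 0.1 mM final in buffer (pH 1.2, 5.2, 7.4, 8.1, 9.0 or 11.5) at 37 °C up to 72 h; aliquots frozen at -80 °C, analysed by reverse-phase HPLC (TEAB/acetonitrile gradient, 260 nm); "stable" = less than 5% decomposition after 72 h.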

[8] = system: Mammalian orthoreovirus 1; test: Antiviral activity against reovirus 1 in Vero cells; format: functional, organism-based; conditions: Mammalian orthoreovirus 1, Vero
[9] = Stability in pH 1.2 buffer at 37 degC after 72 hrs; format: physicochemical; conditions: pH 1.2, 72 h; outline: as §3
[10] = Cytotoxicity against Huh5-2 cells; format: cell-based, Huh-5-2; conditions: human
Outline: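 Parallel Huh-5-2 cultures (7000 cells/well) given five 5-fold compound dilutions from 100 µM without G418; proliferation measured 3 days after addition by MTS bioreduction to formazan, read in a plate reader.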

[11] = Stability in CEM-SS cell extracts; format: physicochemical, cell-based; conditions: human
Outline: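 CEM-SS cells were washed in PBS, resuspended at 30 × 10^6 cells/mL in 10 mM Tris-HCl, 140 mM KCl (pH 7.4), sonicated and cleared at 10 000g. The supernatant (soluble protein 3 mg/mL) was spiked to a final 0.1 mM compound and incubated at 37 °C. Samples were drawn over time, frozen at -80 °C, and analysed by on-line cleaning reverse-phase HPLC (TEAB gradient, 260 nm). Half-life was calculated.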

[12] = Cytotoxicity against HeLa cells; format: cell-based; conditions: human
[13] = system: Vesicular stomatitis virus; test: Antiviral activity against vesicular somatitis virus in HEL cells; format: functional, organism-based
[14] = Cytotoxicity against HEL cells; format: cell-based; conditions: human
[15] = system: Punta Toro virus; test: Antiviral activity against Punta Toro virus in Vero cells; format: functional, organism-based
[16] = Stability in pH 11.5 buffer at 37 degC after 72 hrs; format: physicochemical; conditions: pH 11.5, 72 h; outline: as §3
[17] = system: Sindbis virus; test: Antiviral activity against Sindbis virus in Vero cells; format: functional, organism-based
[18] = system: Hepatitis C virus; test: Antiviral activity against HCV in Huh5-2 cells by subgenomic replicon assay; format: functional, organism-based, Hepacivirus hominis; conditions: Huh-5-2
Outline: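 Huh-5-2 cells bearing HCV genotype 1b subgenomic replicon I389luc-ubi-neo/NS3-3'/5.1, seeded 7000 cells/well, adhered 24 h, then five 5-fold dilutions from 100 µM in medium lacking G418 for 72 h at 37 °C, 5% CO2. Interferon alfa 2a (500 IU) positive control. Firefly luciferase read as % of untreated cultures; EC50 calculated.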

[19] = Stability in pH 5.2 buffer at 37 degC after 72 hrs; format: physicochemical; conditions: pH 5.2, 72 h; outline: as §3
[20] = Stability in pH 8.1 buffer at 37 degC after 72 hrs; format: physicochemical; conditions: pH 8.1, 72 h; outline: as §3
[21] = Stability in pH 9.0 buffer at 37 degC after 72 hrs; format: physicochemical; conditions: pH 9, 72 h; outline: as §3
[22] = Cytotoxicity against Vero cells; format: cell-based; conditions: chlorocebus sabaeus
[23] = system: Coxsackievirus B4; test: Antiviral activity against Coxsackie B4 virus in HeLa cells; format: functional, organism-based; conditions: Enterovirus B
[24] = system: Respiratory syncytial virus; test: Antiviral activity against RSV in HeLa cells; format: functional, organism-based; conditions: human respiratory syncytial virus
[25] = Cytotoxicity against MAGI-CCR5 cells; format: cell-based; conditions: human
Outline: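 MAGI-CCR5 cells (10^4 cells/well) were exposed to 0-400 µM compound, 4 h before mock/HIV-1 spinoculation and then throughout a 2-day culture. CC50 is the concentration inhibiting cell proliferation by 50%.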

[26] = Stability in RPMI-1640 medium; format: ADME; outline: as §1
[27] = system: Human alphaherpesvirus 1; test: as §2; format: functional, organism-based; conditions: Human alphaherpesvirus 1, KOS; remark: listed apart in the source

| SMILES | half-life [1] [h] | EC50 [2] [µM] | EC50 [3] [µM] | EC50 [4] [µM] | EC50 [6] [µM] | Stability [7] | EC50 [8] [µM] | Stability [9] | CC50 [12] [µM] | EC50 [13] [µM] | CC50 [14] [µM] | EC50 [15] [µM] | Stability [16] | EC50 [17] [µM] | Stability [19] | CC50 [22] [µM] | EC50 [23] [µM] | EC50 [24] [µM] | CC50 [25] [µM] | EC50 [27] [µM] | further results |
| --- | --- | --- | --- | --- | --- | --- | --- | --- | --- | --- | --- | --- | --- | --- | --- | --- | --- | --- | --- | --- | --- |
| Nc1ncnc2c1ncn2CCOC[PH](=O)O | > 72 | 120 | > 400 | 120 | > 200 | Stable | > 200 | Stable | > 200 | > 200 | > 200 | > 200 | Stable | > 200 | Stable | > 200 | > 200 | > 200 | > 400 | > 200 | EC50 [5]: > 200 µM; CC50 [10]: > 200 µM; half-life [11]: > 72 h; EC50 [18]: > 33 µM; Stability [20]: Stable; Stability [21]: Stable; half-life [26]: > 72 h |
| BP(=O)(O)COCCn1cnc2c(N)ncnc21 | 5.3 | > 200 | > 400 | > 200 |  | Stable | > 200 | Stable | > 200 |  | > 200 | > 200 | Stable | > 200 | Stable | > 200 | > 200 | > 200 | > 400 | > 200 | CC50 [10]: > 200 µM; half-life [11]: 48 h; EC50 [18]: > 33 µM; Stability [20]: Stable; Stability [21]: Stable; half-life [26]: > 72 h |
| BP(=O)(O)CO[C@H](C)Cn1cnc2c(N)ncnc21 | 1.3 | > 200 | > 400 | 120 |  | Stable | > 200 | Stable | > 200 |  | > 200 | > 200 | Stable | > 200 | Stable | > 200 | > 200 | > 200 | > 400 | > 200 | CC50 [10]: > 200 µM; half-life [11]: 24 h; EC50 [18]: > 33 µM; Stability [20]: Stable; Stability [21]: Stable; half-life [26]: > 72 h |
| C[C@H](Cn1cnc2c(N)ncnc21)OC[PH](=O)O | > 72 | > 200 | > 400 | > 200 | > 200 | Stable | > 200 | Stable | > 200 | > 200 | > 200 | > 200 | Stable | > 200 | Stable | > 200 | > 200 | > 200 | > 400 | > 200 | EC50 [5]: > 200 µM; CC50 [10]: > 200 µM; EC50 [18]: > 33 µM; Stability [20]: Stable; Stability [21]: Stable; half-life [26]: > 72 h |
| Nc1ncnc2c1ncn2C[C@H](O)CO [(S)-DHPA] |  |  |  |  |  |  | > 500 |  | > 500 |  |  | > 500 |  | > 500 |  | > 500 | > 500 | > 500 |  |  | EC50 [5]: > 500 µM |
| Nc1nc2c(ncn2COCCO)c(=O)[nH]1 [ACYCLOVIR] |  | 0.48 |  | 12 | 300 |  |  |  |  | > 500 | > 500 |  |  |  |  |  |  |  |  | 0.48 |  |
| Nc1ncnc2c1ncn2CCOCP(=O)(O)O [ADEFOVIR] | > 72 |  | 5.04 |  |  | Stable |  | Stable |  |  |  |  | Stable |  | Stable |  |  |  | > 400 |  | half-life [11]: > 72 h; Stability [20]: Stable; Stability [21]: Stable; half-life [26]: > 72 h |
| O=c1[nH]c(=O)n([C@H]2C[C@H](O)[C@@H](CO)O2)cc1/C=C/Br [BRIVUDINE] |  | 300 |  | 300 | 2.4 |  | > 500 |  | > 500 | > 500 | > 500 | > 500 |  | > 500 |  | > 500 | > 500 | > 500 |  | 0.096 | EC50 [5]: > 500 µM |
| Nc1nc2c(ncn2COC(CO)CO)c(=O)[nH]1 [GANCICLOVIR] |  | 0.032 |  | 0.48 | > 100 |  |  |  |  | > 100 | > 100 |  |  |  |  |  |  |  |  | 0.019 |  |
| NC(=O)c1ncn([C@@H]2O[C@H](CO)[C@@H](O)[C@H]2O)n1 [RIBAVIRIN] |  | > 500 |  | > 500 | 100 |  | 100 |  | > 500 | > 500 | > 500 | 100 |  | > 500 |  | > 500 | > 500 | 12 |  | 300 | EC50 [5]: 300 µM |
| Cc1cn([C@H]2C=C[C@@H](CO)O2)c(=O)[nH]c1=O [STAVUDINE] |  |  | 0.062 |  |  |  |  |  |  |  |  |  |  |  |  |  |  |  | > 400 |  |  |
| C[C@H](Cn1cnc2c(N)ncnc21)OCP(=O)(O)O [TENOFOVIR ANHYDROUS] | > 72 |  | 0.35 |  |  | Stable |  | Stable |  |  |  |  | Stable |  | Stable |  |  |  | > 400 |  | half-life [11]: > 72 h; Stability [20]: Stable; Stability [21]: Stable; half-life [26]: > 72 h |
| Cc1cn([C@H]2C[C@H](N=[N+]=[N-])[C@@H](CO)O2)c(=O)[nH]c1=O [ZIDOVUDINE] |  |  | 0.025 |  |  |  |  |  |  |  |  |  |  |  |  |  |  |  | > 400 |  |  |
